Assays:
[1] = Stability in human liver microsomes at 100 uM after 1 hr; assay type: ADME, Microsome; conditions: read-out: Stability
[2] = Partition coefficient, log P of the compound; assay type: physicochemical; conditions: octanol/water
[3] = Stability in human liver S9 fraction at 100 uM after 1 hr; assay type: ADME, subcellular; conditions: read-out: Stability
Outline: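 Human liver microsomes (0.125 mg protein) or S9 (0.056 mg) in 0.1 M sodium phosphate pH 7.4, preincubated 5 min at 37°C. Compound added from 100 μM stock (final 1.0 μM). Started with NADPH-generating system (NADP, glucose 6-phosphate, G6PDH, MgCl₂), shaken 60 min at 37°C, stopped with cold ethanol with internal standard. Percent remaining vs 0-min ethanol-quenched control.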

[4] = Elimination half life in rat at 5 mg/kg, po; assay type: ADME, organism-based; set-up: dose 5 mg/kg, route oral; conditions: in vivo
Outline: (§1)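 Rodents dosed by oral gavage at 5 mg/kg in oleic oil solution (0.1 mL mice, 1 mL rats). Whole blood (10 μL) sampled at 0, 0.5, 1, 2, 4, 6, 8 and 24 h and analysed by LC/MS/MS. Elimination t1/2 (min) from noncompartmental fit of concentration-time data, averaged over at least three animals.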

[5] = Elimination half life in dog at 0.3 mg/kg, po; assay type: ADME, organism-based, Canis lupus familiaris; set-up: dose 0.3 mg/kg, route oral; conditions: in vivo
Outline: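 Oral gavage at 0.3 mg/kg in 3 ml tristerate at body temperature. Plasma assayed by LC/MS/MS. t1/2 from noncompartmental fit, minutes, at least three animals.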

[6] = Elimination half life in mouse at 5 mg/kg, po; assay type: ADME, organism-based; set-up: dose 5 mg/kg, route oral; conditions: in vivo; outline: as §1

remaining at 1 h, 100 µM [1] | logP [2] | remaining at 1 h, 100 µM [3] | half-life [4] | half-life [5] | half-life [6] | SMILES
12% | – | – | – | – | – | CCCC(C)COCCCCCNC(=O)NC12CC3CC(CC(C3)C1)C2 (stereo unspecified)
91% | 2.9 | 79% | 2.5 h | 1.5 h | 2.67 h | CCOCCOCCOC1CCC(NC(=O)NC23CC4CC(CC(C4)C2)C3)CC1 (stereo unspecified)
56% | – | 9% | – | – | – | CCOCCOCCOc1cccc(NC(=O)NC23CC4CC(CC(C4)C2)C3)c1
7.5% | – | – | – | – | – | CCCOCCCCOCCCCCNC(=O)NC12CC3CC(CC(C3)C1)C2
12% | – | – | – | – | – | CCCCC(C)OCCCCCNC(=O)NC12CC3CC(CC(C3)C1)C2 (stereo unspecified)
59% | – | – | – | – | – | CS(=O)(=O)NCCCCCOCCCCCNC(=O)NC12CC3CC(CC(C3)C1)C2
30% | 3.6 | 11% | 0.65 h | 3 h | – | CCOCCOCCOCCCCCNC(=O)NC12CC3CC(CC(C3)C1)C2
92% | 2.2 | 81% | 1.83 h | 2.17 h | 1.33 h | O=C(NC1CCC(OCCCN2CCOCC2)CC1)NC12CC3CC(CC(C3)C1)C2 (stereo unspecified)
22% | > 5 | – | 2 h | 2 h | 2.83 h | CCCCCOC1CCC(NC(=O)NC23CC4CC(CC(C4)C2)C3)CC1 (stereo unspecified)
5% | – | – | – | – | – | CCOCCOCCOCCCCCNC(=O)CC12CC3CC(CC(C3)C1)C2
54% | – | 14% | – | – | – | COCCOCCOCCOCCCCCNC(=O)NC12CC3CC(CC(C3)C1)C2
39% | – | 1.1% | – | – | – | O=C(NCCCCCOCCOCCOCC(F)(F)F)NC12CC3CC(CC(C3)C1)C2
– | 3.9 | 70% | 9.67 h | 5.33 h | – | CCOCCOCCOc1ccc(NC(=O)NC23CC4CC(CC(C4)C2)C3)cc1
89% | 2.4 | 34% | 3.33 h | 1.5 h | 0.25 h | O=C(NCCCCCOCCCN1CCOCC1)NC12CC3CC(CC(C3)C1)C2
32% | – | 5% | – | – | – | CCOCCOCCOCCCCCCC(=O)NC12CC3CC(CC(C3)C1)C2
21% | – | – | – | – | – | CCc1ccc(OCCOCCOCCCCCNC(=O)NC23CC4CC(CC(C4)C2)C3)cc1
6.8% | – | – | – | – | – | CCCOCCCOCCCCCNC(=O)NC12CC3CC(CC(C3)C1)C2
93% | 2.9 | 97% | – | 2.17 h | – | O=C(Nc1ccc(OCCCN2CCOCC2)cc1)NC12CC3CC(CC(C3)C1)C2
42% | – | 12% | – | – | – | CS(=O)(=O)NCCOCCOCCCCCNC(=O)NC12CC3CC(CC(C3)C1)C2
25% | 5 | – | – | 2.17 h | – | CCCCOCCCCCNC(=O)NC12CC3CC(CC(C3)C1)C2

Reference: ChEMBL document CHEMBL1148831, “1,3-disubstituted ureas functionalized with ether groups are potent inhibitors of the soluble epoxide hydrolase with improved pharmacokinetic properties” (J Med Chem, 2007)
